Measured values published in ChEMBL document CHEMBL3286189, “Discovery and SAR studies of a novel class of cytotoxic 1,4-disubstituted piperidines via Ugi reaction” (Eur J Med Chem, 2014).

What was measured:
Assay type in all cases: functional, cell-based
HeLa = assay: Cytostatic activity against human HeLa cells assessed as inhibition of cell proliferation after 72 hrs by coulter counting analysis
How it was run: (§1)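 Anti-proliferative screen in murine leukemia L1210, human T-lymphocyte CEM and human cervix carcinoma HeLa cultures. The value reported is the IC50, the concentration that inhibits cell proliferation by 50%.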

CCRF-CEM = assay: Cytostatic activity against human CEM cells assessed as inhibition of cell proliferation after 72 hrs by coulter counting analysis; how it was run: as §1
L1210 = assay: Cytostatic activity against mouse L1210 cells assessed as inhibition of cell proliferation after 48 hrs by coulter counting analysis; how it was run: as §1

Row | Structure (SMILES) | IC50 (HeLa; Homo sapiens, HeLa, 72 h) [µM] | IC50 (CCRF-CEM; Homo sapiens, CCRF-CEM, 72 h) [µM] | IC50 (L1210; Mus musculus, L1210, 48 h) [µM] | IC50 (HeLa; hela) [µM] | IC50 (CCRF-CEM; ccrf-cem) [µM] | IC50 (L1210; l1210) [µM]
1 | COC(=O)C[C@H](NC(=O)OC(C)(C)C)C(=O)N(Cc1ccccc1)C1(C(=O)NCc2ccccc2)CCN(Cc2ccccc2)CC1 | 20 | 19 | 18 | – | – | –
2 | CCC(C)N(C(=O)[C@H](CC(=O)OC)NC(=O)OC(C)(C)C)C1(C(=O)NCc2ccccc2)CCN(Cc2ccccc2)CC1 (some centres undefined) | 16 | 19 | 20 | – | – | –
3 | CC(C)(C)OC(=O)N[C@@H](Cc1ccccc1)C(=O)N(Cc1ccccc1)C1(C(=O)NCc2ccccc2)CCN(C(=O)OC(C)(C)C)CC1 | 13 | 5.7 | 5 | – | – | –
4 | CC(C)(C)OC(=O)N1CCC[C@H]1C(=O)N(Cc1ccccc1)C1(C(=O)NCc2ccccc2)CCN(Cc2ccccc2)CC1 | 137 | > 50 | 61 | – | – | –
5 | CCC(C)N(C(=O)[C@H](Cc1ccccc1)NC(=O)OC(C)(C)C)C1(C(=O)NCc2ccccc2)CCN(Cc2ccccc2)CC1 (some centres undefined) | 24 | 10 | 4.2 | – | – | –
6 | COC(=O)C[C@H](NC(=O)OC(C)(C)C)C(=O)N(Cc1ccccc1)C1(C(=O)NC(C)(C)C)CCN(Cc2ccccc2)CC1 | 21 | 24 | 23 | – | – | –
7 | CC[C@H](C)[C@H](NC(=O)OC(C)(C)C)C(=O)N(Cc1ccccc1)C1(C(=O)NCc2ccccc2)CCN(Cc2ccccc2)CC1 | 10 | 7.1 | 4.4 | – | – | –
8 | COC(=O)C[C@H](NC(=O)OC(C)(C)C)C(=O)N(C)C1(C(=O)NCc2ccccc2)CCN(Cc2ccccc2)CC1 | 11 | 20 | 17 | – | – | –
9 | COC(=O)C[C@H](NC(=O)OC(C)(C)C)C(=O)N(Cc1ccccc1)C1(C(=O)NCc2ccccc2)CCN(C(=O)OC(C)(C)C)CC1 | 24 | 21 | 21 | – | – | –
10 | C=CCOC(=O)N1CCC(C(=O)NCc2ccccc2)(N(Cc2ccccc2)C(=O)[C@@H](N)Cc2ccccc2)CC1 | 63 | 54 | 49 | – | – | –
11 | C=CCOC(=O)N1CCC(C(=O)NCc2ccccc2)(N(Cc2ccccc2)C(=O)[C@H](CC(=O)OC)NC(=O)OC(C)(C)C)CC1 | 107 | 65 | 24 | – | – | –
12 | COC(=O)C[C@H](NC(=O)OC(C)(C)C)C(=O)N(Cc1ccccc1)C1(C(=O)NCc2ccccc2)CCN(Cc2ccccc2)C1 (single isomer, unassigned; diastereomer-1) | – | 19 | 6.2 | 16 | – | –
13 | COC(=O)C[C@H](NC(=O)OCC1c2ccccc2-c2ccccc21)C(=O)N(Cc1ccccc1)C1(C(=O)NCc2ccccc2)CCN(Cc2ccccc2)CC1 | 14 | 5.2 | 5.4 | – | – | –
14 | CC(C)(C)OC(=O)N[C@@H](CC(=O)O)C(=O)N(Cc1ccccc1)C1(C(=O)NCc2ccccc2)CCN(Cc2ccccc2)CC1 | > 200 | > 200 | 164 | – | – | –
15 | COC(=O)C[C@H](NC(=O)OCc1ccccc1)C(=O)N(C1CC1)C1(C(=O)NCc2ccccc2)CCN(Cc2ccccc2)CC1 | 4.7 | 6.2 | 5.3 | – | – | –
16 | COC(=O)C[C@H](NC(=O)OC(C)(C)C)C(=O)N(CCNc1ccccc1)C1(C(=O)NCc2ccccc2)CCN(Cc2ccccc2)CC1 | 21 | 14 | 21 | – | – | –
17 | CC(C)(C)NC(=O)C1(N(C(=O)[C@H](Cc2ccccc2)NC(=O)OCc2ccccc2)C2CC2)CCN(Cc2ccccc2)CC1 | 26 | 6 | 6.6 | – | – | –
18 | CC(C)(C)NC(=O)C1(N(C(=O)[C@H](Cc2ccccc2)NC(=O)OC(C)(C)C)C2CC2)CCN(Cc2ccccc2)CC1 | 20 | 19 | 14 | – | – | –
19 | CCC(C)N(C(=O)[C@@H](N)CC(=O)OC)C1(C(=O)NCc2ccccc2)CCNCC1 (some centres undefined) | > 250 | > 250 | > 250 | – | – | –
20 | CCC(C)N(C(=O)[C@@H](N)CC(=O)OC)C1(C(=O)NCc2ccccc2)CCN(Cc2ccccc2)CC1 (some centres undefined) | > 250 | 238 | 244 | – | – | –
21 | COC(=O)C[C@H](NC(=O)OC(C)(C)C)C(=O)N(Cc1ccccc1)C1(C(=O)NCc2ccccc2)CCN(Cc2ccccc2)C1 (single isomer, unassigned; diastereomer 2) | 18 | – | – | – | 22 | 9
22 | CC(C)(C)OC(=O)N[C@@H](Cc1ccc(O)cc1)C(=O)N(Cc1ccccc1)C1(C(=O)NCc2ccccc2)CCN(Cc2ccccc2)CC1 | 23 | 5.2 | 5 | – | – | –
23 | CN(C)C(=O)C[C@H](NC(=O)OC(C)(C)C)C(=O)N(Cc1ccccc1)C1(C(=O)NCc2ccccc2)CCN(Cc2ccccc2)CC1 | 68 | 59 | 76 | – | – | –
